Data as given in ChEMBL document CHEMBL1121505, “Retinoic acid analogues. Synthesis and potential as cancer chemopreventive agents” (J Med Chem, 1980).

Tests used:
Format in all cases: functional
[1] = Inhibition of skin tumor promoter -induced mouse epidermal ornithine decarboxylase (ODC) activity on TPA-induced mouse epidermis at a dose of 1.7(nmol)
Method in brief: (§1)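 Female CD-1 mice, 7–9 weeks, shaved dorsal skin 1–2 days before, no hair regrowth. Retinoid applied topically in 0.2 mL acetone 1 h before single topical TPA (10.5 μg, 17 nmol, in 0.2 mL acetone). Killed 5 h after TPA. Five mice per group, skins pooled. Epidermal 30000g supernatant in 50 mM sodium phosphate, 0.1 mM pyridoxal phosphate, 0.1 mM EDTA.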

[2] = Inhibition of skin tumor promoter -induced mouse epidermal ornithine decarboxylase (ODC) activity on TPA-induced mouse epidermis at a dose of 17(nmol); method in brief: as §1
[3] = Inhibition of skin tumor promoter -induced mouse epidermal ornithine decarboxylase (ODC) activity on TPA-induced mouse epidermis at a dose of 170(nmol); method in brief: as §1

CC(=O)Oc1cccc(/C=C/C=C(C)/C=C/C2=C(C)CCCC2(C)C)c1
inhibition [1]: 3% | inhibition [2]: 46% | inhibition [3]: 92%

CCC1=C(/C=C/C(C)=C/C=C/C(C)=C/C(=O)O)C(C)(C)CCC1
inhibition [1]: 66% | inhibition [2]: 86% | inhibition [3]: 87%

CC1=C(/C=C/C(C)=C/C=C/C(C)=C/C(=O)O)C(C)(C)CCC1
inhibition [1]: 91%

COCCOCCOC(=O)/C=C(C)/C=C/C=C(C)/C=C/C1=C(C)CCCC1(C)C
inhibition [1]: 70% | inhibition [2]: 92% | inhibition [3]: 97%

CCOC(=O)/C=C(C)/C=C/C=C(C)/C=C/C1=CC2CCC1C2 (stereo unspecified)
inhibition [1]: 46% | inhibition [2]: 63% | inhibition [3]: 95%

CC1=C(/C=C/C(C)=C/C=C/C(C)=C/c2nn[nH]n2)C(C)(C)CCC1
inhibition [1]: 3% | inhibition [2]: 13% | inhibition [3]: 2%
